Measurements: ChEMBL document CHEMBL4619820, “Development of Novel AKR1C3 Inhibitors as New Potential Treatment for Castration-Resistant Prostate Cancer” (J Med Chem, 2020)
The source made the active and inactive calls. No cut-off for these calls is given here.

Assays:
[1] = Toxicity in Balb/c nu/nu athymic mouse xenografted with human 22Rv1 cells assessed as effect on kidney histology at 100 mg/kg, ip dosed twice per week for 6 weeks by H and E staining dependent light microscopy based histopathological analysis; format: organism-based, CWR22R; conditions: in vivo, 1008 h
Summary of the method: (§1)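 Mice carrying 22Rv1 xenografts were dosed intraperitoneally, with vehicle controls n=15 and treated groups n=10. Tissue sections of kidney, liver and lung were stained with hematoxylin and eosin and examined by light microscopy at ×40 magnification for histopathological changes.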

[2] = tested on: CWR22R; experiment: Antitumor activity against human 22Rv1 cells xenografted in Balb/c nu/nu athymic mouse assessed as increase in necrotic region in tumor tissue at 100 mg/kg, ip dosed twice per week for 6 weeks by H and E staining dependent light microscopy based histopathological analysis; format: functional, organism-based
Summary of the method: (§2)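 Tumor tissue, plus liver, kidney and lung, from xenografted mice given ip 50 or 100 mg/kg; sections stained with hematoxylin and eosin and examined at ×40 for necrotic areas.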

[3] = Toxicity in Balb/c nu/nu athymic mouse xenografted with human 22Rv1 cells assessed as effect on liver histology at 100 mg/kg, ip dosed twice per week for 6 weeks by H and E staining dependent light microscopy based histopathological analysis; format: organism-based, CWR22R; conditions: in vivo, 1008 h; summary of the method: as §1
[4] = tested on: CWR22R; experiment: Antitumor activity against human 22Rv1 cells xenografted in Balb/c nu/nu athymic mouse assessed as reduction in tumor volume at 100 mg/kg, ip dosed twice per week for 6 weeks; format: functional, organism-based
Summary of the method: (§3)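 22Rv1 xenograft mice dosed intraperitoneally with vehicle (control, n=15), 50 mg/kg (n=10) or 100 mg/kg (n=10); tumor size followed over time; body weights recorded.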

[5] = Toxicity in Balb/c nu/nu athymic mouse xenografted with human 22Rv1 cells assessed as effect on body weight at 100 mg/kg, ip dosed twice per week for 6 weeks […]; format: organism-based, CWR22R; conditions: in vivo, 1008 h
Summary of the method: (§4)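 Mice carrying 22Rv1 xenografts received intraperitoneal injections. The vehicle control group had n=15 and each treated dose group had n=10. Average body weights were compared between treated and vehicle-control mice.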

[6] = tested on: CWR22R; experiment: Antitumor activity against human 22Rv1 cells xenografted in Balb/c nu/nu athymic mouse assessed as reduction in tumor volume at 50 mg/kg, ip dosed twice per week for 6 weeks; format: functional, organism-based; summary of the method: as §3
[7] = Toxicity in Balb/c nu/nu athymic mouse xenografted with human 22Rv1 cells assessed as effect on kidney histology at 50 mg/kg, ip dosed twice per week for 6 weeks by H and E staining dependent light microscopy based histopathological analysis; format: organism-based, CWR22R; conditions: in vivo, 1008 h; summary of the method: as §1
[8] = target: T1, Aldo-keto reductase family 1 member C3 (Homo sapiens) (UniProt P42330); experiment: Inhibition of AKR1C3 in human 22Rv1 cells assessed as potentiation of abiraterone-induced apoptosis by measuring increase in Bax level at 10 uM pre-incubated for 2 hrs before addition of pregnenolone for 24 hrs by Western blot analysis; format: cell-based; conditions: CWR22R
T1 sequence (whole entry): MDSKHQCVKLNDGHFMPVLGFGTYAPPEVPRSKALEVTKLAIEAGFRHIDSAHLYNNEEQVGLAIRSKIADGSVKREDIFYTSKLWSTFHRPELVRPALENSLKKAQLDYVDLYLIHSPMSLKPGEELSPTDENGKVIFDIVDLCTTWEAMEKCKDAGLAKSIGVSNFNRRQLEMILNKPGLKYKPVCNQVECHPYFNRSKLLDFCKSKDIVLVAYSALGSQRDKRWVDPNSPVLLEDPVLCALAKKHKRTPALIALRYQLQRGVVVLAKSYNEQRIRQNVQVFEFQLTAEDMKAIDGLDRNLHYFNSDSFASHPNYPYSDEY

[9] = tested on: LNCaP; experiment: Inhibition of pregnenolone-induced cell proliferation of human LNCAP cells at 10 to 20 uM incubated for 72 hrs by alamar blue assay; format: functional, cell-based
Summary of the method: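 LNCaP and androgen-low-sensitive LNCaP-E9 cells pretreated 2 h with inhibitor, then 72 h with 20 nM pregnenolone; viable cells expressed as percent of untreated LNCaP control.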

[10] = tested on: CWR22R; experiment: Effect on steroid 5alpha-reductase in human 22Rv1 cells assessed as effect on metabolism of 4AD into testosterone at 10 to 20 uM pre-incubated for 2 hrs before 4AD addition for 24 hrs by EIA; format: cell-based
Summary of the method: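 22Rv1 cells pretreated 2 h with or without 2 μM finasteride and/or inhibitor, then cultured 24 h with 100 nM 4AD; testosterone in cell extracts quantified by EIA and expressed as percent of finasteride-free control.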

[11] = target: T1, Aldo-keto reductase family 1 member C3 (Homo sapiens); experiment: Inhibition of AKR1C3 in human 22Rv1 cells assessed as as reduction in PSA mRNA expression at 10 to 20 uM pre-incubated for 2 hrs before pregnenolone stimulation for 24 hrs by RT-qPCR analysis; format: cell-based; conditions: CWR22R
Summary of the method: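 22Rv1 cells pretreated 2 h with test agents, then stimulated 24 h with 20 nM pregnenolone; AR, TMPRSS2 and PSA mRNA measured by RT-qPCR, given as ratio to pregnenolone-free control.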

[12] = tested on: CWR22R; experiment: Antitumor activity against human 22Rv1 cells xenografted in Balb/c nu/nu athymic mouse assessed as increase in necrotic region in tumor tissue at 50 mg/kg, ip dosed twice per week for 6 weeks by H and E staining dependent light microscopy based histopathological analysis; format: functional, organism-based; summary of the method: as §2
[13] = Toxicity in Balb/c nu/nu athymic mouse xenografted with human 22Rv1 cells assessed as effect on lung histology at 50 mg/kg, ip dosed twice per week for 6 weeks by H and E staining dependent light microscopy based histopathological analysis; format: organism-based, CWR22R; conditions: in vivo, 1008 h; summary of the method: as §1
[14] = tested on: CWR22R; experiment: Induction of apoptosis in human 22Rv1 cells assessed as increase in cleaved PARP level at 10 uM pre-incubated for 2 hrs before addition of pregnenolone for 24 hrs by Western blot analysis; format: functional, cell-based
Summary of the method: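 Apoptotic markers in 22Rv1: 2 h pretreatment with or without 10 μM inhibitor and/or 50 μM enzalutamide, then 24 h 20 nM pregnenolone; Bax/Bcl-2 ratio as percent of control; cleaved caspase-3 also by immunofluorescence with DAPI.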

[15] = Toxicity in Balb/c nu/nu athymic mouse xenografted with human 22Rv1 cells assessed as effect on liver histology at 50 mg/kg, ip dosed twice per week for 6 weeks by H and E staining dependent light microscopy based histopathological analysis; format: organism-based, CWR22R; conditions: in vivo, 1008 h; summary of the method: as §1
[16] = target: T1, Aldo-keto reductase family 1 member C3 (Homo sapiens); experiment: Inhibition of AKR1C3 in human 22Rv1 cells assessed as induction of ROS generation at 10 uM by DCFH-DA dye based flow cytometric analysis; format: cell-based; conditions: CWR22R
Summary of the method: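 22Rv1 cells exposed 3 h to 10 μM inhibitor and/or abiraterone, or 50 μM enzalutamide; intracellular ROS by flow cytometry as DCF-positive cells, percent of vehicle control.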

[17] = tested on: CWR22R; experiment: Inhibition of pregnenolone-induced cell proliferation of human 22Rv1 cells at 10 to 20 uM pre-incubated for 2 hrs before pregnenolone stimulation for 72 hrs by alamar blue assay; format: functional, cell-based
Summary of the method: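 22Rv1 cells (AKR1C3- and AR-expressing) pretreated 2 h with agents, then cultured 72 h with 20 nM pregnenolone; viable cell number given as percent of pregnenolone-free control.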

[18] = Toxicity in Balb/c nu/nu athymic mouse xenografted with human 22Rv1 cells assessed as effect on body weight at 50 mg/kg, ip dosed twice per week for 6 weeks by H and E staining dependent light microscopy based histopathological analysis; format: organism-based, CWR22R; conditions: in vivo, 1008 h; summary of the method: as §4
[19] = target: T1, Aldo-keto reductase family 1 member C3 (Homo sapiens); experiment: Inhibition of AKR1C3 in human 22Rv1 cells assessed as as reduction in AR nuclear translocation at 10 pre-incubated for 2 hrs before 4AD addition for 24 hrs by Western blot analysis; format: cell-based; conditions: CWR22R
Summary of the method: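 22Rv1 cells pretreated 2 h with or without 10 μM inhibitor, then exposed 24 h to 10 nM 4AD; nuclear AR measured by Western blot of cell extracts, normalized to Lamin A+C, as percent of control.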

SMILES | Activity [1] | Activity [2] | Activity [3] | Activity [4] | Activity [5] | Activity [6] | Activity [7] | inhibition [8] | inhibition [9] | Activity [10] | inhibition [11] | Activity [12] | Activity [13] | Activity [14] | Activity [15] | inhibition [16] | inhibition [17] | Activity [18] | inhibition [19]
CCc1cccc(NC(=O)c2cc3cccc(O)c3oc2=N)c1 | Non-Toxic | Active | Non-Toxic | Active | Non-Toxic |  |  |  |  |  |  |  |  |  |  |  |  |  | 
Cc1ccc(NC(=O)c2cc3cccc(O)c3oc2=N)cc1 |  |  |  |  |  | Active | Non-Toxic | Active | Active | inactive | Active | Active | Non-Toxic | Active | Non-Toxic | Active | Active | Non-Toxic | Active
N=c1oc2c(O)cccc2cc1C(=O)Nc1ccc(F)cc1 |  |  |  |  |  |  |  | Active | Active | inactive | Active |  |  | Active |  | Active | Active |  | Active
